In brackets after ≈: the same amount, converted by molar mass.

Among the data in ChEMBL document CHEMBL4837210 (Eur J Med Chem, 2021) are MIC and MBC values, retold here.

Experiment [1] relates to Enterococcus faecium. The experiment in a line: Antibacterial activity against vancomycin-susceptible Enterococcus faecium ATCC19434 assessed as bacterial growth inhibition incubated for 24 hrs by CLSI protocol based broth microdilution method. The note with it: ATCC19434, 24 h. For orientation: In broth dilution the organism is exposed to a series of concentrations in liquid medium.

The next experiment concerns Pseudomonas aeruginosa. The experiment in a line: Antibacterial activity against penicillin-susceptible Pseudomonas aeruginosa ATCC27853 assessed as bacterial growth inhibition incubated for 24 hrs by CLSI protocol based broth microdilution method. The format is functional.
The test system of the next experiment is Bacillus pumilus. In words: Antibacterial activity against penicillin-susceptible Bacillus pumilus CMCC 63202 assessed as bacterial growth inhibition by broth dilution method. The experiment is classed as functional. The note with it: time 24 hrs. In a few lines: (§1)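 Broth microdilution in Mueller Hinton broth. A 0.5 McFarland suspension was diluted tenfold, giving an inoculum of 1.5 × 10⁷ cfu/mL. This was added to 2-fold serial compound dilutions from […]. Plates were incubated aerobically at 37 °C for 24 h. MIC was the lowest concentration with no visible turbidity.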

The subject of experiment [2] is Bacillus subtilis. In words: Antibacterial activity against penicillin-susceptible Bacillus subtilis ATCC 9372 assessed as bacterial growth inhibition incubated for 24 hrs by CLSI protocol based broth microdilution method. The format is functional.
The test system of experiment [3] is Staphylococcus aureus. In words: Antibacterial activity against Staphylococcus aureus assessed as inhibition of bacterial growth measured by broth microdilution method. The experiment is classed as functional. The settings on record: time 24 hrs. Summed up: as §1
Experiment [4] concerns Streptococcus pyogenes. In words: Antibacterial activity against erythromycin-resistant Streptococcus pyogenes 2 assessed as bacterial growth inhibition incubated for 24 hrs by CLSI protocol based broth microdilution method. The format is functional.
In experiment [5] the test system is Staphylococcus aureus. In words: Antibacterial activity against erythromycin-susceptible Staphylococcus aureus ATCC 25923 assessed as bacterial growth inhibition incubated for 24 hrs by CLSI protocol based broth microdilution method. The experiment is classed as functional.
Experiment [6] concerns Streptococcus pyogenes. The experiment in a line: Antibacterial activity against erythromycin-susceptible Streptococcus pyogenes clinical isolate 1 assessed as bacterial growth inhibition incubated for 24 hrs by CLSI protocol based broth microdilution method. The experiment is classed as functional.
The test system of experiment [7] is Enterococcus faecalis. The experiment in a line: Antibacterial activity against vancomycin-susceptible Enterococcus faecalis ATCC 29212 assessed as bacterial growth inhibition incubated for 24 hrs by CLSI protocol based broth microdilution method. The experiment is classed as functional.
The test system of experiment [8] is Staphylococcus epidermidis. In words: Antibacterial activity against penicillin-resistant Staphylococcus epidermidis assessed as inhibition of bacterial growth measured by broth microdilution method. The experiment is classed as functional. The note with it: time 24 hrs.
The next experiment concerns Escherichia coli. The experiment in a line: Antibacterial activity against penicillin-susceptible Escherichia coli ATCC 25922 assessed as inhibition of bacterial growth measured by broth microdilution method. The experiment is classed as functional. The settings on record: time 24 hrs. In a few lines:
as §1

The subject of experiment [9] is Enterococcus faecium. The experiment in a line: Antibacterial activity against vancomycin-resistant Enterococcus faecium ATCC 51559 assessed as bacterial growth inhibition incubated for 24 hrs by CLSI protocol based broth microdilution method. The note with it: ATCC 51559, 24 h.
Experiment [10] concerns Enterococcus faecalis. In words: Antibacterial activity against vancomycin-resistant Enterococcus faecalis ATCC 51299 assessed as bacterial growth inhibition incubated for 24 hrs by CLSI protocol based broth microdilution method. The experiment is classed as functional.
Experiment [11] relates to Staphylococcus aureus. In words: Antibacterial activity against methicillin-resistant Staphylococcus aureus ATCC 43300 assessed as inhibition of bacterial growth by broth microdilution method. The experiment is classed as functional. The settings on record: time 24 hrs. In a few lines: (§2)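 Broth microdilution MIC. A 0.5 McFarland suspension was diluted 10-fold and added at 1.5 × 10⁷ cfu/mL to 2-fold dilutions (0.125–64) in Mueller Hinton broth. Incubated aerobically 24 h at 37 °C. MIC was the lowest concentration with no visible turbidity.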

For experiment [12], the system named is Staphylococcus aureus. The experiment in a line: Antibacterial activity against penicillin-resistant Staphylococcus aureus assessed as inhibition of bacterial growth measured by broth microdilution method. The format is functional. The settings on record: time 24 hrs. In a few lines: as §2
Experiment [13] deals with Staphylococcus aureus. The experiment in a line: Bactericidal activity against penicillin-resistant Staphylococcus aureus measured after 24 hrs by CLSI protocol based method. The experiment is classed as functional. Summed up:
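MBC after broth microdilution. After 24 h, aliquots from clear wells were plated on tryptic soy agar and incubated aerobically 24 h at 37 °C. MBC was the lowest concentration giving no colonies.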

The test system of experiment [14] is Bacillus subtilis. In words: Bactericidal activity against penicillin-susceptible Bacillus subtilis ATCC 9372 measured after 24 hrs by CLSI protocol based method. The format is functional. Summed up:
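MBC followed on from the 24 h broth microdilution MIC plates. Aliquots from clear wells were spread on tryptic soy agar and incubated aerobically at 37 °C for 24 h. MBC was the minimum concentration giving no colonies.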

In general, MIC refers to the lowest concentration found to suppress growth. As for `COc1ccc2cc3[n+](cc2c1OC)CCc1cc2c(cc1-3)OCO2.[Cl-]` [BERBERINE CHLORIDE], the MIC is over 64 µg/mL in the experiment on Enterococcus faecium [1]; over 64 µg/mL in the experiment with Pseudomonas aeruginosa; over 64 µg/mL in the experiment on Bacillus pumilus; over 64 µg/mL in the experiment with Bacillus subtilis [2]; over 64 µg/mL in the experiment with Staphylococcus aureus [3]; 64 µg/mL in the experiment on Streptococcus pyogenes [4]. For the same molecule, the MIC in the experiment on Staphylococcus aureus [5] was 64 µg/mL; with Streptococcus pyogenes [6], over 64 µg/mL; in the experiment on Enterococcus faecalis [7], over 64 µg/mL; in [8], over 64 µg/mL; in the experiment with Escherichia coli, over 64 µg/mL; in the experiment on Enterococcus faecium [9], over 64 µg/mL. Further, the MIC in the experiment on Enterococcus faecalis [10] and in the experiment with Staphylococcus aureus [11] was over 64 µg/mL each time.
Consider `Cc1cccc(C#Cc2c3ccccc3[n+](C)c3ccccc23)c1.[I-]`, for which the MIC in the experiment with Enterococcus faecium [1] was 8 µg/mL; in the experiment on Pseudomonas aeruginosa it was over 64 µg/mL; in the experiment on Bacillus pumilus it was 2 µg/mL; with Bacillus subtilis [2], 2 µg/mL; in the experiment with Staphylococcus aureus [3] it was 2 µg/mL; with Streptococcus pyogenes [4], 4 µg/mL. Moreover, the minimum inhibitory concentration (MIC) is 2 µg/mL with Staphylococcus aureus [5]; 4 µg/mL in the experiment on Streptococcus pyogenes [6]; 4 µg/mL with Enterococcus faecalis [7]; 4 µg/mL in [8]; over 64 µg/mL in the experiment on Escherichia coli; 4 µg/mL in the experiment with Enterococcus faecium [9]. Further, the MIC with Enterococcus faecalis [10] was 8 µg/mL; with Staphylococcus aureus [12] it was 2 µg/mL; with Staphylococcus aureus [11] it was 2 µg/mL.
Take `CN[C@H](CC(C)C)C(=O)N[C@H]1C(=O)N[C@@H](CC(N)=O)C(=O)N[C@H]2C(=O)N[C@H]3C(=O)N[C@H](C(=O)N[C@H](C(=O)O)c4cc(O)cc(O)c4-c4cc3ccc4O)[C@H](O)c3ccc(c(Cl)c3)Oc3cc2cc(c3O[C@@H]2O[C@H](CO)[C@@H](O)[C@H](O)[C@H]2O[C@H]2C[C@](C)(N)[C@H](O)[C@H](C)O2)Oc2ccc(cc2Cl)[C@H]1O` [VANCOMYCIN]: the MIC is 2 µg/mL (≈ 1.38 µM) in the experiment on Enterococcus faecium [1]; over 64 µg/mL in the experiment on Pseudomonas aeruginosa; 2 µg/mL (≈ 1.38 µM) in the experiment with Bacillus pumilus; 0.5 µg/mL (≈ 0.345 µM) in the experiment on Bacillus subtilis [2]; 1 µg/mL (≈ 0.69 µM) in the experiment with Streptococcus pyogenes [4]; 0.25 µg/mL (≈ 0.173 µM) in the experiment on Streptococcus pyogenes [6]. Besides, the MIC in the experiment on Escherichia coli is over 64 µg/mL.
In the case of `C[n+]1c2ccccc2c(-c2ccc(-c3ccccc3)cc2)c2ccccc21.[I-]`, the MIC in the experiment with Enterococcus faecium [1] is 4 µg/mL; in the experiment on Pseudomonas aeruginosa, over 64 µg/mL; in the experiment with Bacillus pumilus, 1 µg/mL; in the experiment on Bacillus subtilis [2], 1 µg/mL; in the experiment on Staphylococcus aureus [3], 0.25 µg/mL; with Streptococcus pyogenes [4], 1 µg/mL. For the same molecule, the MIC with Staphylococcus aureus [5] was 0.125 µg/mL; in the experiment on Streptococcus pyogenes [6], 0.5 µg/mL; in the experiment on Enterococcus faecalis [7], 4 µg/mL; in experiment [8] it was 2 µg/mL; in the experiment on Escherichia coli, 64 µg/mL; with Enterococcus faecium [9], 2 µg/mL. Also, the MIC was found to be 4 µg/mL in the experiment with Enterococcus faecalis [10], 8 µg/mL with Staphylococcus aureus [12] and 16 µg/mL in the experiment with Staphylococcus aureus [11].
As to `CCc1ccc(C#Cc2c3ccccc3[n+](C)c3ccccc23)cc1.[I-]`, the MIC in the experiment with Enterococcus faecium [1] is 4 µg/mL; in the experiment on Pseudomonas aeruginosa, over 64 µg/mL; in the experiment on Bacillus pumilus it was 2 µg/mL; in the experiment with Bacillus subtilis [2] it was 2 µg/mL; in the experiment on Staphylococcus aureus [3], 2 µg/mL; in the experiment on Streptococcus pyogenes [4], 4 µg/mL. Also, the MIC is 2 µg/mL with Staphylococcus aureus [5]; 4 µg/mL with Streptococcus pyogenes [6]; 2 µg/mL in the experiment on Enterococcus faecalis [7]; 8 µg/mL in experiment [8]; over 64 µg/mL in the experiment with Escherichia coli; 4 µg/mL in the experiment with Enterococcus faecium [9]. For the same molecule, the results for the MIC in the experiment with Enterococcus faecalis [10], in the experiment on Staphylococcus aureus [12] and in the experiment on Staphylococcus aureus [11] were 8 µg/mL, 4 µg/mL and 2 µg/mL, respectively.
In general, MBC refers to the lowest tested concentration that kills the bacteria rather than only halting them. Consider `CC(=O)NC[C@H]1CN(c2ccc(N3CCOCC3)c(F)c2)C(=O)O1` [LINEZOLID], for which the MIC in the experiment with Pseudomonas aeruginosa is over 64 µg/mL; in the experiment with Bacillus pumilus, 2 µg/mL (≈ 5.93 µM); in the experiment with Bacillus subtilis [2], 0.5 µg/mL (≈ 1.48 µM); in the experiment with Streptococcus pyogenes [4], 1 µg/mL (≈ 2.96 µM); in the experiment on Streptococcus pyogenes [6], 1 µg/mL (≈ 2.96 µM); in [8], 4 µg/mL (≈ 11.9 µM). For the same molecule, the MIC in the experiment on Escherichia coli is over 64 µg/mL. The values for the MBC with Staphylococcus aureus [13] and in the experiment with Bacillus subtilis [14] were 16 µg/mL (≈ 47.4 µM) and 64 µg/mL (≈ 190 µM), respectively.
Take `C[n+]1c2ccccc2c(C#Cc2ccc(-c3ccccc3)cc2)c2ccccc21.[I-]`: the minimum inhibitory concentration (MIC) was over 64 µg/mL with Pseudomonas aeruginosa; 8 µg/mL in the experiment with Bacillus pumilus; 8 µg/mL in the experiment with Bacillus subtilis [2]; 16 µg/mL with Staphylococcus aureus [3]; 16 µg/mL in the experiment with Streptococcus pyogenes [4]; 8 µg/mL with Staphylococcus aureus [5]. The MIC is 16 µg/mL with Streptococcus pyogenes [6]; 8 µg/mL in experiment [8]; over 64 µg/mL with Escherichia coli; over 64 µg/mL in the experiment with Enterococcus faecium [9]; over 64 µg/mL with Enterococcus faecalis [10]; 16 µg/mL with Staphylococcus aureus [12]. Besides, the MIC in the experiment on Staphylococcus aureus [11] came out at 16 µg/mL.
As for `CCCCc1ccc(-c2c3ccccc3[n+](C)c3ccccc23)cc1.[I-]`, the MIC in the experiment on Enterococcus faecium [1] was 4 µg/mL; with Pseudomonas aeruginosa it was over 64 µg/mL; in the experiment on Bacillus pumilus, 1 µg/mL; with Bacillus subtilis [2], 0.5 µg/mL; in the experiment on Staphylococcus aureus [3] it was under 0.125 µg/mL; in the experiment on Streptococcus pyogenes [4], 2 µg/mL. Also, the MIC in the experiment on Staphylococcus aureus [5] came out at 0.03 µg/mL; with Streptococcus pyogenes [6], 1 µg/mL; with Enterococcus faecalis [7], 4 µg/mL; in [8] it was 2 µg/mL; with Escherichia coli, 64 µg/mL; in the experiment with Enterococcus faecium [9] it was 2 µg/mL. Also, the MIC in the experiment with Enterococcus faecalis [10] came to 4 µg/mL; in the experiment with Staphylococcus aureus [12], 8 µg/mL; in the experiment with Staphylococcus aureus [11] it was 2 µg/mL.
For the molecule `C[n+]1c2ccccc2cc2ccccc21.[I-]`, the MIC in the experiment with Enterococcus faecium [1], in the experiment on Pseudomonas aeruginosa, in the experiment on Bacillus pumilus, with Bacillus subtilis [2], in the experiment with Staphylococcus aureus [3] and in the experiment on Streptococcus pyogenes [4] was over 64 µg/mL each time. Also, the MIC (in the experiment on Staphylococcus aureus [5]; with Streptococcus pyogenes [6]; with Enterococcus faecalis [7]; in [8]; with Escherichia coli; with Enterococcus faecium [9]) was over 64 µg/mL throughout. In addition, the MIC in the experiment with Enterococcus faecalis [10] and with Staphylococcus aureus [11] was over 64 µg/mL throughout.
As to `C[n+]1c2ccccc2c(/C=C/c2ccc(Cl)cc2Cl)c2ccccc21.[I-]`, the MIC in the experiment with Enterococcus faecium [1] is 4 µg/mL; with Pseudomonas aeruginosa, over 64 µg/mL; with Bacillus pumilus, 2 µg/mL; in the experiment on Bacillus subtilis [2] it was 0.5 µg/mL; in the experiment on Staphylococcus aureus [3], 1 µg/mL; in the experiment with Streptococcus pyogenes [4], 0.5 µg/mL. Besides, the MIC is 0.5 µg/mL in the experiment on Staphylococcus aureus [5]; 0.25 µg/mL in the experiment on Streptococcus pyogenes [6]; 2 µg/mL in the experiment with Enterococcus faecalis [7]; 2 µg/mL in experiment [8]; 32 µg/mL in the experiment on Escherichia coli; 4 µg/mL in the experiment on Enterococcus faecium [9]. Further, the values for the MIC with Enterococcus faecalis [10], in the experiment with Staphylococcus aureus [12] and in the experiment with Staphylococcus aureus [11] were 8 µg/mL, 2 µg/mL and 1 µg/mL, respectively.
